ChEMBL document CHEMBL4304792, “Cinnamonitrile Adjuvants Restore Susceptibility to β-Lactams against Methicillin-Resistant Staphylococcus aureus” (ACS Med Chem Lett, 2019)
The source made the active and inactive calls. No cut-off for these calls is given here.

Legend:
[1] = test system: Staphylococcus aureus; test: Potentiation of oxacillin induced antibacterial activity against methicillin susceptible Staphylococcus aureus ATCC29213 assessed as reduction in oxacillin MIC at 20 uM measured after 16 to 20 hrs in presence of 2% NaCl by microdilution broth method; assay type: functional
Procedure, shortened: (§1)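 Oxacillin MIC was measured against methicillin-susceptible strains with the adjuvant fixed at 20 μM. Potentiation was expressed as fold reduction of the oxacillin MIC relative to oxacillin alone.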

[2] = test system: Staphylococcus aureus; test: Potentiation of oxacillin induced antibacterial activity against methicillin susceptible Staphylococcus aureus NRS72 assessed as reduction in oxacillin MIC at 20 uM measured after 16 to 20 hrs in presence of 2% NaCl by microdilution broth method; assay type: functional; procedure, shortened: as §1
[3] = test system: HeLa; test: Cytotoxicity against human HeLa cells by XTT assay; assay type: cell-based
Procedure, shortened: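 HeLa human cervical cancer cells were exposed to the compounds. Viability was read by XTT colorimetric assay, and IC50 was reported in μM and mg·L–1.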

[4] = test system: Staphylococcus aureus; test: Potentiation of oxacillin induced antibacterial activity against Staphylococcus aureus MRSA252 assessed as oxacillin MIC at 20 uM measured after 16 to 20 hrs in presence of 2% NaCl by microdilution broth method (reference value: 256 mg/L); assay type: functional
[5] = test system: Staphylococcus aureus; test: Potentiation of oxacillin induced antibacterial activity against Staphylococcus aureus NRS70 assessed as oxacillin MIC at 8 uM measured after 16 to 20 hrs in presence of 2% NaCl by microdilution broth method (reference value: 64 mg/L); assay type: functional
[6] = test system: Staphylococcus aureus; test: Potentiation of oxacillin induced antibacterial activity against Staphylococcus aureus NRS384 assessed as oxacillin MIC at 20 uM measured after 16 to 20 hrs in presence of 2% NaCl by microdilution broth method (reference value: 32 mg/L); assay type: functional
[7] = test system: Staphylococcus aureus; test: Antibacterial activity against Staphylococcus aureus MW2 NRS123 measured after 16 to 20 hrs in presence of 2% NaCl by microdilution broth method; assay type: functional
[8] = test system: Staphylococcus aureus; test: Potentiation of oxacillin induced antibacterial activity against Staphylococcus aureus NRS119 assessed as oxacillin MIC at 16 uM measured after 16 to 20 hrs in presence of 2% NaCl by microdilution broth method (reference value: 256 mg/L); assay type: functional
[9] = test system: Staphylococcus aureus; test: Antibacterial activity against Staphylococcus aureus MRSA252 measured after 16 to 20 hrs in presence of 2% NaCl by microdilution broth method; assay type: functional
[10] = test system: Staphylococcus aureus; test: Inhibition of N-terminal His-tagged Staphylococcus aureus NCTC8325 RsbV expressed in Escherichia coli BL21 star (DE3) assessed as decrease in phosphorylation at 100 uM measured after 20 mins in presence of [33P] gammaATP by SDS-PAGE
[11] = test system: Staphylococcus aureus; test: Inhibition of N-terminal His-tagged Staphylococcus aureus capA1ct/B2 expressed in Escherichia coli BL21 star (DE3) assessed as decrease in phosphorylation at 100 uM using MBP as substrate measured after 20 mins in presence of [33P] gammaATP by SDS-PAGE
[12] = test system: Staphylococcus aureus; test: Synergistic antibacterial activity against methicillin resistant Staphylococcus aureus NRS384 assessed as fractional inhibitory concentration index in presence of oxacillin by checkerboard assay; assay type: functional
Procedure, shortened: (§2)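 Checkerboard combinations of the adjuvant with oxacillin were tested against MRSA strains NRS1, NRS70 and NRS384. The fractional inhibitory concentration index (FICI) was derived from the combination MICs, and each interaction was classed as synergistic or indifferent (additive).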

[13] = test system: Staphylococcus aureus; test: Inhibition of C-terminal His-tagged Staphylococcus aureus NCTC8325 RsbW expressed in Escherichia coli BL21 star (DE3) assessed as decrease in phosphorylation at 100 uM using RsbV as substrate measured after 20 mins in presence of [33P] gammaATP by SDS-PAGE
[14] = test system: Staphylococcus aureus; test: Inhibition of recombinant […] N-terminal Stre-tagged Staphylococcus aureus NCTC8325 STK1 domain (1 to 348 residues) expressed in Escherichia coli BL21 star (DE3) assessed as decrease in phosphorylation at 100 uM using MBP as substrate measured after 20 mins in presence of [33P] gammaATP by SDS-PAGE
[15] = test system: Staphylococcus aureus; test: Inhibition of recombinant full length N-terminal Stre-tagged Staphylococcus aureus NCTC8325 STK1 expressed in Escherichia coli BL21 star (DE3) assessed as decrease in phosphorylation at 100 uM using MBP as substrate measured after 20 mins [33P] gammaATP by SDS-PAGE
[16] = test system: Staphylococcus aureus; test: Synergistic antibacterial activity against methicillin resistant Staphylococcus aureus NRS70 assessed as fractional inhibitory concentration index in presence of oxacillin by checkerboard assay; assay type: functional; procedure, shortened: as §2
[17] = test system: Staphylococcus aureus; test: Synergistic antibacterial activity against methicillin resistant Staphylococcus aureus Mu50 NRS1 assessed as fractional inhibitory concentration index in presence of oxacillin by checkerboard assay; assay type: functional; procedure, shortened: as §2

SMILES | fold change (FC) [1] | fold change (FC) [2] | IC50 [3] [µM] | MIC [4] | MIC [5] [µg/mL] | MIC [6] [µg/mL] | MIC [7] [µg/mL] | MIC [8] [µg/mL] | MIC [9] [µg/mL] | inhibition [10] | inhibition [11] | fractional inhibitory concentration index (FICI) [12] | inhibition [13] | inhibition [14] | inhibition [15] | fractional inhibitory concentration index (FICI) [16] | fractional inhibitory concentration index (FICI) [17]
CS(=O)(=O)/C(C#N)=C/c1c(F)ccc(Cc2ccc(Cl)c(Cl)c2)c1F | 2 - 10 | 2 - 10 | 92 | 64 µg/mL | 64 | ≤ 0.03 | 16 | 1 | 16 | – | – | – | – | – | – | – | –
CS(=O)(=O)/C(C#N)=C/c1cc(Cc2ccc(Cl)c(Cl)c2)ccc1OC(F)(F)F | 2 - 10 | 2 - 10 | 73 | Active | 0.25 | ≤ 0.03 | ≥ 64 | 0.03 | 8 | inactive | inactive | 0.38 | inactive | inactive | inactive | 0.28 | 0.28
CS(=O)(=O)/C(C#N)=C/c1cc(-c2ccc(Cl)c(Cl)c2)ccc1F | 2 - 10 | 2 - 10 | 130 | 128 µg/mL | 16 | 4 | 16 | 0.5 | 16 | – | – | – | – | – | – | – | –
CS(=O)(=O)/C(C#N)=C/c1cc(Cc2ccc(Cl)c(Cl)c2)ccc1F | 2 - 10 | 2 - 10 | 125 | 128 µg/mL | 8 | 0.06 | ≥ 64 | 1 | 32 | – | – | – | – | – | – | – | –
N#C/C(=C\c1cc(Cc2ccc(Cl)c(Cl)c2)ccc1F)S(=O)(=O)c1ccccn1 | 2 - 10 | 2 - 10 | 87 | 2 µg/mL | 4 | 0.06 | 16 | 0.5 | 16 | – | – | – | – | – | – | – | –
